Results published in ChEMBL document CHEMBL1158464, “Structure-activity relationships and cancer-cell selective toxicity of novel inhibitors of glioma-associated oncogene homologue 1 (Gli1) mediated transcription” (J Med Chem, 2009).
Activity calls are given as the source filed them. The calls are words filed in the database; no cut-off is given here.

Tests used:
[1] = biological target: T1, Zinc finger protein GLI1 (Homo sapiens) (UniProt P08151); assay: Inhibition of exogenously transfected human Gli1-mediated transcriptional activity in mouse C3H10T1/2 cells at 40 uM after 24 hrs by luciferase reporter gene assay; format: cell-based; conditions: C3H 10T1/2
T1 sequence (whole entry): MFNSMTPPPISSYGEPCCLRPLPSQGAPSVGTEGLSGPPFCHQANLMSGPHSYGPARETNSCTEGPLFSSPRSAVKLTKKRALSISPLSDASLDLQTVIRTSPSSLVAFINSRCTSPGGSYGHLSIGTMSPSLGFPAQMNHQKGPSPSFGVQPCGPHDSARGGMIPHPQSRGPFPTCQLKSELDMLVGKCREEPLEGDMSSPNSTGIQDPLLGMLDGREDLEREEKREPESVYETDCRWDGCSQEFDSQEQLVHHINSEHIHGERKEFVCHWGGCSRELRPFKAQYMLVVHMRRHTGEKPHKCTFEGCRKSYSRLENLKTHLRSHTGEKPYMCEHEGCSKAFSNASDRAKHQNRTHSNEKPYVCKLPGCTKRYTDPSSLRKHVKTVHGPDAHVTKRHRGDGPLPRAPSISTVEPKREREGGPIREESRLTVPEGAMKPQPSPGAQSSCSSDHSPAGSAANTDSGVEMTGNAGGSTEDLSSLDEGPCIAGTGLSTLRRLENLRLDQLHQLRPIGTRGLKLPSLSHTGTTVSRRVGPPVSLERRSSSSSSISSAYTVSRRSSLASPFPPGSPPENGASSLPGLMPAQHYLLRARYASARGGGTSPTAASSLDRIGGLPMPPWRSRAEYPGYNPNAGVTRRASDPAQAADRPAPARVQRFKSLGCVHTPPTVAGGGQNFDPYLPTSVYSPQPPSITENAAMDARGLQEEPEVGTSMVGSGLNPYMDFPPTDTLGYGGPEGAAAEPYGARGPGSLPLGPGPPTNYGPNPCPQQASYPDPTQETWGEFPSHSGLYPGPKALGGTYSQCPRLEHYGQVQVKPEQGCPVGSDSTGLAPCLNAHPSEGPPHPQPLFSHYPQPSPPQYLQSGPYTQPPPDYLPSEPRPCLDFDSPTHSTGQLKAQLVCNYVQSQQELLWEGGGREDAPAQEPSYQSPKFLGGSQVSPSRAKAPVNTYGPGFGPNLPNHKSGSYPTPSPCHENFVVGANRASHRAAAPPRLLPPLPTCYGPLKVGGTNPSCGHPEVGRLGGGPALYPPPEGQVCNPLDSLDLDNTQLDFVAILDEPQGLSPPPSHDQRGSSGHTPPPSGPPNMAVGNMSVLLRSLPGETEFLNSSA
Outline: (§1)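 They were replated 18 h later, given compound or DMSO 6 h after plating, and exposed for 24 h at 37 °C, 5% CO2. Lysate was read by dual luciferase as firefly/Renilla, triplicate, DMSO = 0%. IC50 came from curve fitting.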

HepG2 = assay: Cytotoxicity against human HepG2 cells at 40 uM/well after 68 hrs by alamar blue assay; format: functional, cell-based
Outline: (§2)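 Cells plated in appropriate medium 24 h before compound. A 10 mM DMSO stock was diluted in EMEM to 160 µM (4×) and added in triplicate to a final 40 µM. Incubated 68 h at 37 °C, then Alamar Blue for 4 h at 37 °C. Fluorescence read at ex 510/em 590 nm. Viability taken relative to DMSO control wells.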

Zinc finger protein GLI2 = Zinc finger protein GLI2 (Homo sapiens, UniProt P10070); assay: Inhibition of exogenously transfected human Gli2 delta-N-mediated transcriptional activity in mouse C3H10T1/2 cells after 24 hrs by luciferase reporter gene assay; format: cell-based; conditions: c3h 10t1/2
Zinc finger protein GLI2, sequence (P10070 whole entry, looked up): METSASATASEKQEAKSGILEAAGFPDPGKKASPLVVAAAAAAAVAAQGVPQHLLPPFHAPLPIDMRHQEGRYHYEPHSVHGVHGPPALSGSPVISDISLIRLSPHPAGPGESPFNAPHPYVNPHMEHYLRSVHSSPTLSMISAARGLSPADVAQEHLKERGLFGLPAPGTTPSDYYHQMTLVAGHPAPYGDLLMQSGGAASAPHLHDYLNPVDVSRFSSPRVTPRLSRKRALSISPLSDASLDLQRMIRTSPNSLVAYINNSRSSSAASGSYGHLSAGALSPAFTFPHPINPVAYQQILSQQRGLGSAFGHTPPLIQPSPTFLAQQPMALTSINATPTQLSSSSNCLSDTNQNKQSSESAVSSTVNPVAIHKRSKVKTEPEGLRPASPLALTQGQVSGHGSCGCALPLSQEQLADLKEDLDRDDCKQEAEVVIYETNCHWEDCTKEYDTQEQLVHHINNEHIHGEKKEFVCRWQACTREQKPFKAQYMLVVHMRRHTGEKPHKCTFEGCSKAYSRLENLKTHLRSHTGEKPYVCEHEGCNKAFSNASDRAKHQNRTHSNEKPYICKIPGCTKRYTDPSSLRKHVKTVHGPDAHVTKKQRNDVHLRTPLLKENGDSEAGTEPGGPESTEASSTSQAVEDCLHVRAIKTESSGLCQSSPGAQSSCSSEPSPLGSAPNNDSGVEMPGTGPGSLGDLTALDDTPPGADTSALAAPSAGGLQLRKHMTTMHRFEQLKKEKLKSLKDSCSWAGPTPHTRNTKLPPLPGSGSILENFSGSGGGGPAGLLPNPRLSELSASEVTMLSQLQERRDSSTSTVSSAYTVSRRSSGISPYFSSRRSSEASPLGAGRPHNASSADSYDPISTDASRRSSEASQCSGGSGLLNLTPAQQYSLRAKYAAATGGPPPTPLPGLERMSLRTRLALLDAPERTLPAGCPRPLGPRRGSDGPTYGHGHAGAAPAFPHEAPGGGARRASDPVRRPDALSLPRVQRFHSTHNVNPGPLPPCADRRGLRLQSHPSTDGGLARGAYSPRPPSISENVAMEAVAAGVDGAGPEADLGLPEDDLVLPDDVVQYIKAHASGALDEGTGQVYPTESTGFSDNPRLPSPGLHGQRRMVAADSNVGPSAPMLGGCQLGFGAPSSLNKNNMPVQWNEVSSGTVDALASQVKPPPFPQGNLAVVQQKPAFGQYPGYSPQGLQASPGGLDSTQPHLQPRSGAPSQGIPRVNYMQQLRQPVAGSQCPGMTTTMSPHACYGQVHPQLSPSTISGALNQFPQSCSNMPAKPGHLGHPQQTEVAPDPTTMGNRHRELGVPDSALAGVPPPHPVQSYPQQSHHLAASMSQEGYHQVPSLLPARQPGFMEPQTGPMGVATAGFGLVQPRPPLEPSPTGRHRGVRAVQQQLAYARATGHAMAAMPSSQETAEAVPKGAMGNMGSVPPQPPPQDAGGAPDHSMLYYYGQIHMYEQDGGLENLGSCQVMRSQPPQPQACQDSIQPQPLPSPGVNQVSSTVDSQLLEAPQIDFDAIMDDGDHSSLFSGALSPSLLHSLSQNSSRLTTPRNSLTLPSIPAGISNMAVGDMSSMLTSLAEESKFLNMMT
Outline: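 C3H10T1/2 reporter assay run as for hGli1, but with an amino-terminal repressor-domain-deleted hGli2 (ΔNhGli2) in place of hGli1, plus GliLuc-BS and pRL-TK via Fugene6. Compound or DMSO was given for 24 h at 37 °C. Read-out was dual luciferase firefly/Renilla in triplicate, with dose-response curve fitting.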

C3H 10T1/2 [2] = assay: Inhibition of Photinus pyralis and Renilla luciferase expression exogenously transfected in mouse C3H10T1/2 cell lysate at 20 uM after 40 mins at room temperature by promega steady-glo luciferase assay; format: functional, cell-free
C3H 10T1/2 [3] = assay: Inhibition of Photinus pyralis and Renilla luciferase expression exogenously transfected in mouse C3H10T1/2 cell lysate at 60 uM after 40 mins at room temperature by promega steady-glo luciferase assay; format: functional, cell-free
[4] = Stability in mouse C3H10T1/2 cells assessed as compound degradation at 40 uM after 24 hrs by LCMS analysis; format: ADME, cell-based; conditions: c3h 10t1/2, 24 h
[5] = biological target: T1, Zinc finger protein GLI1 (Homo sapiens); assay: Inhibition of exogenously transfected human Gli1-mediated transcriptional activity in mouse C3H10T1/2 cells at 20 uM after 24 hrs by luciferase reporter gene assay; format: cell-based; conditions: C3H 10T1/2; outline: as §1
BJ = assay: Cytotoxicity against human TERT-immortalized human BJ cells at 40 uM/well after 68 hrs by alamar blue assay; format: cell-based; outline: as §2
C3H 10T1/2 [6] = assay: Inhibition of Photinus pyralis luciferase expression exogenously transfected in mouse C3H10T1/2 cell lysate at 20 uM after 40 mins at room temperature by promega steady-glo luciferase assay; format: functional, cell-free
[7] = biological target: T1, Zinc finger protein GLI1 (Homo sapiens); assay: Inhibition of endogenously overexpressed Gli1-mediated transcriptional activity in human Rh30 cells at 10 uM after 24 hrs by luciferase reporter gene assay; format: cell-based
Outline: (§3)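 Human Rh30 rhabdomyosarcoma cells (endogenous Gli1, no exogenous Gli1) in RPMI-1640 with 10% FBS were transfected overnight with Fugene6, GliLuc-BS (500 ng/mL) and pRL-CMV (2.5 ng/mL). Cells were replated, given compound or DMSO 18 h later, and exposed for 24 h at 37 °C, 5% CO2. Read-out was dual luciferase firefly/Renilla, triplicate, DMSO = 0%.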

C3H 10T1/2 [8] = assay: Inhibition of Photinus pyralis luciferase expression exogenously transfected in mouse C3H10T1/2 cell lysate at 40 uM after 40 mins at room temperature by promega steady-glo luciferase assay; format: functional, cell-free
Daoy = assay: Cytotoxicity against human DaOY cells at 40 uM/well after 68 hrs by alamar blue assay; format: functional, cell-based; outline: as §2
LN-229 = assay: Cytotoxicity against human LN229 cells at 40 uM/well after 68 hrs by alamar blue assay; format: functional, cell-based; outline: as §2
C3H 10T1/2 [9] = assay: Inhibition of human Gli1 protein expression exogenously transfected in mouse C3H10T1/2 cells at 40 uM by Western blot analysis; format: functional, cell-based
C3H 10T1/2 [10] = assay: Inhibition of human Gli1 protein expression exogenously transfected in mouse C3H10T1/2 cells at 20 uM by Western blot analysis; format: functional, cell-based
C3H 10T1/2 [11] = assay: Inhibition of Renilla luciferase expression exogenously transfected in mouse C3H10T1/2 cell lysate at 40 uM after 40 mins at room temperature by promega steady-glo luciferase assay; format: functional, cell-free
[12] = biological target: T1, Zinc finger protein GLI1 (Homo sapiens); assay: Inhibition of endogenously overexpressed Gli1-mediated transcriptional activity in human Rh30 cells at 20 uM after 24 hrs by luciferase reporter gene assay; format: cell-based; outline: as §3
C3H 10T1/2 [13] = assay: Inhibition of Photinus pyralis and Renilla luciferase expression exogenously transfected in mouse C3H10T1/2 cell lysate at 40 uM after 40 mins at room temperature by promega steady-glo luciferase assay; format: functional, cell-free
C3H 10T1/2 [14] = assay: Inhibition of Photinus pyralis luciferase expression exogenously transfected in mouse C3H10T1/2 cell lysate at 60 uM after 40 mins at room temperature by promega steady-glo luciferase assay; format: functional, cell-free
DU-145 = assay: Cytotoxicity against human DU145 cells at 40 uM/well after 68 hrs by alamar blue assay; format: functional, cell-based; outline: as §2
C3H 10T1/2 [15] = assay: Selectivity ratio of IC50 for exogenously transfected human Gli2 delta-N-mediated transcriptional activity in mouse C3H10T1/2 cells to IC50 for exogenously transfected human Gli1-mediated transcriptional activity in mouse C3H10T1/2 cells; format: cell-based
Outline: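 Ratio of IC50 values from dose-response curves of dual-luciferase Gli-reporter activity in C3H10T1/2 cells. Cells were transfected with ΔNhGli2 versus hGli1, plus GliLuc-BS and pRL-TK, and exposed to compound for 24 h at 37 °C. Triplicate data.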

Raji = assay: Cytotoxicity against human Raji cells at 40 uM/well after 68 hrs by alamar blue assay; format: functional, cell-based; outline: as §2
C3H 10T1/2 [16] = assay: Inhibition of Renilla luciferase expression exogenously transfected in mouse C3H10T1/2 cell lysate at 20 uM after 40 mins at room temperature by promega steady-glo luciferase assay; format: functional, cell-free
SJRH30 = assay: Cytotoxicity against human Rh30 cells at 40 uM/well after 68 hrs by alamar blue assay; format: functional, cell-based; outline: as §2
C3H 10T1/2 [17] = assay: Inhibition of Renilla luciferase expression exogenously transfected in mouse C3H10T1/2 cell lysate at 60 uM after 40 mins at room temperature by promega steady-glo luciferase assay; format: functional, cell-free
[18] = biological target: T1, Zinc finger protein GLI1 (Homo sapiens); assay: Inhibition of endogenously overexpressed Gli1-mediated transcriptional activity in human Rh30 cells at 40 uM after 24 hrs by luciferase reporter gene assay; format: cell-based; outline: as §3
MDA-MB-231 = assay: Cytotoxicity against human MDA-MB-231 cells at 40 uM/well after 68 hrs by alamar blue assay; format: functional, cell-based; outline: as §2
[19] = Cytotoxicity against mouse C3H10T1/2 cells; format: cell-based; conditions: c3h 10t1/2

Row | SMILES | inhibition [1] | Activity (HepG2) | IC50 (Zinc finger protein GLI2) | inhibition (C3H 10T1/2 [2]) | inhibition (C3H 10T1/2 [3]) | Stability [4] | inhibition [5] | Activity (BJ) | inhibition (C3H 10T1/2 [6]) | inhibition [7] | inhibition (C3H 10T1/2 [8]) | Activity (Daoy) | Activity (LN-229) | inhibition (C3H 10T1/2 [9]) | inhibition (C3H 10T1/2 [10]) | inhibition (C3H 10T1/2 [11]) | inhibition [12] | inhibition (C3H 10T1/2 [13]) | inhibition (C3H 10T1/2 [14]) | Activity (DU-145) | other results
1 | CCCN(CCc1ccc(O)cc1)C(=O)[C@@H](C)c1cccc(C(=O)c2ccccc2)c1 | Active | inactive | 23.9 µM | inactive | inactive | Stable | Active | Non-toxic | inactive | Active | inactive | Active | inactive | inactive | inactive | inactive | Active | inactive | inactive | Active | fold change (FC) (C3H 10T1/2 [15]): 3; Activity (Raji): Active; inhibition (C3H 10T1/2 [16]): inactive; Activity (SJRH30): Active; inhibition (C3H 10T1/2 [17]): inactive; inhibition [18]: Active; Activity (MDA-MB-231): Active
2 | C[C@H](C(=O)NCCc1ccc(O)cc1)c1cccc(C(=O)c2ccccc2)c1 | Active | inactive | 35.2 µM | inactive | inactive | Stable | Active | Non-toxic | inactive | Active | inactive | Active | inactive | inactive | inactive | inactive | Active | inactive | inactive | Active | Activity [19]: Non-toxic; Activity (Raji): Active; inhibition (C3H 10T1/2 [16]): inactive; Activity (SJRH30): Active; inhibition (C3H 10T1/2 [17]): inactive; inhibition [18]: Active; Activity (MDA-MB-231): Active
